Screening data as filed in PubChem BioAssay.
CHRM4 PAM: CHRM4 positive allosteric modulation | P08173 | CHO-K1 hM4/Gqi5, Fluo-8 calcium fluorescence, ACh EC20; 0% = ACh EC20, 100% = maximal ACh | activation, % at 3 µM | 0.4% of 360,000 active | AID 624126;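 active means activation above its plate's cutoff, the mean activation of sample wells plus 3 SD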
M4 ag: CHRM4 agonism in calcium assay; CHO-K1 hM4/Gqi5, Fluo-8 calcium fluorescence; vehicle 0%, full acetylcholine response 100%; AID 624127; 0.14% of 360,000 active; activation, % at 3 µM;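 active means activation above the run mean over all test wells plus 3 SD, cut at about 32% in these data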;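 further: peak over basal fluorescence ratio per well then scaled between controls; 0% = DMSO wells and 100% = acetylcholine at EC100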
CHRM4 antagonist: antagonists of human muscarinic M4 receptor (CHRM4) | P08173 | CHO-hM4 cells, ACh EC80, Fluo-8 calcium fluorescence | inhibition, % at 3 µM | 0.73% of 360,000 active | AID 624125;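 active means inhibition above its plate's cutoff, the mean inhibition of sample wells plus 3 SD, cut at about 27% in these data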;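 further: 0% = acetylcholine EC80 with DMSO and 100% = DMSO without agonist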
TAAR1 antagonist: human TAAR1 antagonism | 1.5% of 360,000 active | CHO RD-HGA16 TAAR1, Fluo-8 calcium fluorescence, antagonist | AID 624466 | inhibition, % at 3 µM | Q96RJ0;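 active means inhibition above a per-plate cutoff, the mean inhibition of test compounds on that plate plus 3 SD, cut at about 49% in these data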;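 further: 0% = DMSO plus EC80 beta-PEA response and 100% = DMSO alone without agonist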
Target sequence (Q96RJ0 whole entry, looked up): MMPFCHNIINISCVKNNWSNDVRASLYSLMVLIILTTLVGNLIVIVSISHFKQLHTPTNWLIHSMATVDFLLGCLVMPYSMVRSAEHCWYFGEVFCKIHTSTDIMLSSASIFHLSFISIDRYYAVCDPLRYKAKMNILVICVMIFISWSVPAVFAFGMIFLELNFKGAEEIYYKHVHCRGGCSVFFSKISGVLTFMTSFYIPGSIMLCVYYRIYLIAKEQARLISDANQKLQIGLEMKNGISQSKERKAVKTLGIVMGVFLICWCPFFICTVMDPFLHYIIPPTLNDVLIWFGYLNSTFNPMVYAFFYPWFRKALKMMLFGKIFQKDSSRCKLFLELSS
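Material: RD-HGA16 CHO cells with stable hTAAR1 and Gα16; Dosing: single nominal final test compound concentration of 3 µM; Schedule: seeding 17-24 h prior, 75-min 37 °C, 30-min RT dye loading; Detection: kinetic Fluo-8 calcium fluorescence measurement; Measure: % inhibition from peak post-agonist over basal fluorescence ratio; Benchmarks: vehicle and agonist controls.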
TAAR1 ag: agonists of human TAAR1; Q96RJ0; CHO RD-HGA16 TAAR1, Fluo-8 calcium fluorescence; vehicle wells 0%, saturating PEA agonist 100%; activation, % at 3 µM; 0.99% of 360,000 active;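 active means activation above the mean activation of all test compounds in the run plus 3 SD, cut at about 38% in these data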
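Test system: RD-HGA16 (CHO) cells co-expressing Gα16 and hTAAR1; dosing: one-point dosing at 3 µM (nominal); timing: 17-24 h seeding, 75 min 37 °C dye, 30 min RT; signal: kinetic Fluo-8 calcium fluorescence; read-out basis: % activation relative to PEA EC100 response; controls: DMSO and PEA EC100; replicates: n 1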
* marks the source's active call; other numbers are inactive results; / = no result shown; ! = not active in a repeat. This is a sample that favours compounds with a hit; in the whole collection about 3% have one here.

SMILES	CHRM4 PAM	M4 ag	CHRM4 antagonist	TAAR1 antagonist	TAAR1 ag
CCOC(=O)c1cnc2c(C)cccc2c1Nc1cccc(C(=O)O)c1	14.0	1.6	29.8*	2.8	0.5
O=C(COC(=O)c1cc(=O)c2ccccc2o1)Nc1ccc2ccccc2c1	9.9	0.9	-3.9	-24.7	40.0*
c1ccc(-c2nc3nc4ccccc4nc3n2CC2CCCO2)cc1 (configuration not stated)	-12.7	17.1	1.3	50.9*	21.6
CCOc1ccccc1NC(=O)CN(c1ccc(C)cc1)S(=O)(=O)c1c(C)n[nH]c1C	-14.7	0.6	-5.6	14.8	9.5
O=C(CCNS(=O)(=O)c1ccccc1)OCc1ccc([N+](=O)[O-])cc1	-3.6	5.8	-3.9	-17.4	12.2
O=C(O)COc1ccc(/C=C2\SC(=Nc3ccccc3)N(c3ccccc3)C2=O)cc1	-7.9	-1.0	30.3*	2.0	5.7
CN(Cc1nc2ccccc2c(=O)[nH]1)C(=O)c1cc(-c2ccc(Br)cc2)nc2ccccc12	2.5	0.8	6.6	50.1*	3.4
COCCN(CCOC)c1nc(-c2ccccc2)nc2ccccc12	-9.8	11.5	-0.8	56.2*	8.6
CC1CCCN(C(C(=O)NC2CCCCC2)c2cc3c(cc2[N+](=O)[O-])OCO3)C1 (configuration not stated)	25.3*	-0.4	-10.0	-2.2	13.8
CC1CC1c1ccc(/C=C(\C#N)C(=O)Nc2cc(Cl)ccc2Cl)o1 (configuration not stated)	20.8*	1.0	-6.1	-13.2	2.4
Cc1ccccc1OCC(=O)N/N=C/c1cccc(Oc2ccc([N+](=O)[O-])cc2[N+](=O)[O-])c1	-8.4	1.8	6.0	8.9	0.6
CC(C)(C)NC(=O)C1(C)CCC(=O)N1C1CCN(Cc2ccccc2)CC1 (configuration not stated)	-2.5	0.6	-11.4	-1.9	1.9
CCN(Cc1ccccc1)c1cc2c(c3c1ccn3C)C1CCC2C1 (configuration not stated)	-2.5	-1.4	-4.2	-23.5	3.7
CC1CC1c1ccc(/C=C(\C#N)C(=O)Nc2ccc(Cl)cc2Cl)o1 (configuration not stated)	5.7	0.8	-10.6	-2.6	0.4
CC(C)[C@H](NC(=O)OCc1ccccc1)C(=O)OCC(=O)NC1(C#N)CCCC1	15.9*	1.3	0.7	6.7	0.9
Cc1ccc(S(=O)(=O)N2CCC(C(N)=O)CC2)cc1C(=O)NC1CCCCC1	20.6*	0.3	-7.0	7.8	3.4
CCc1nnc(NC(=O)CN2C(=O)NC3(CCCC3)C2=O)s1	-1.8	-0.5	8.5	5.2	1.0
Cc1nnc(NC(=O)CSc2nc3ccccc3o2)s1	31.8*	1.3	6.4	1.5	8.0
Cc1ccc(C(=O)N2CCC[C@@H]2C(=O)N2CCC[C@H]2C(=O)NCc2ccccc2)cc1C	/	/	/	-9.4	0.3
O=C(CC[C@H]1O[C@@H](n2ccc(=O)[nH]c2=O)[C@H](O)[C@@H]1O)N[C@@H](Cc1ccccc1)C(=O)NCC1CCCO1 (some centres not stated)	0.4	0.6	0.5	-22.9	4.0
COCc1[nH]nc2c1C(c1ccc(Br)cc1)N(Cc1ccccc1)C2=O (configuration not stated)	/	/	/	-22.1	-2.4
COc1ccc(COc2cc(-c3cccc(OC)c3)nc3ccc(NC(C)=O)cc23)cc1	2.4	-0.1	7.5	58.8*	5.0
CC(C(=O)NCC1(c2ccccc2)CCCC1)N1CCCC1 (configuration not stated)	-38.9	1.6	42.8*	-1.8	6.8
CC(C)(CC1(C)NC(=O)NC1=O)OCc1ccccc1 (configuration not stated)	1.7	0.2	-0.5	8.1	0.0
COc1ccc2c(c1)Cc1c-2cc(Br)c(N)c1Br	1.6	0.4	-11.5	5.5	0.4
SMILES	CHRM4 PAM	M4 ag	CHRM4 antagonist	TAAR1 antagonist	TAAR1 ag
O=C(NCc1ccco1)c1cc(-c2ccccc2)nc2ccccc12	-9.5	9.1	-8.0	47.4	7.7
O=C(CSCC(=O)N1CCCCC1)Nc1nc(-c2ccc(Cl)s2)cs1	-11.2	19.9	-9.1	54.5*	1.2
CN1CCN(CC(=O)Nc2ccccc2C(F)(F)F)CC1	-8.2	-0.2	11.7	-12.6	5.5
CCC(C)[C@H]1CNC(=O)C(=O)N1CC1CCCCC1 (some centres not stated)	9.0	1.4	-2.4	-14.0	2.3
COc1ccc(/C=C/CN2CCCC(CCC(=O)NCc3ccc(F)c(F)c3)C2)cc1 (configuration not stated)	-22.1	1.7	71.2*	-4.0	9.1
CSc1ccccc1NC(=O)c1cc(-c2cccnc2)nc2ccc(Br)cc12	-6.3	4.6	3.5	50.0*	4.1
CN1CCc2c(c3ccccc3n2Cc2ccccc2)C1	-16.9	1.2	56.9*	-10.8	17.6
COC(=O)N/N=C/c1ccc([N+](=O)[O-])o1	30.2*	1.2	13.8	-6.9	5.9
COCC(=O)N[C@H]1C=C[C@@H](CC(=O)OC)O[C@@H]1CO	0.3	1.0	-2.2	-9.3	3.2
C[N+]1(C)CCC(=C2c3ccccc3CC(=O)c3sccc32)CC1	-28.7	0.3	80.5*	-6.2	13.2
Cc1ccnc(SCCn2c(N3CCN(c4ccccc4)CC3)nc3c2c(=O)[nH]c(=O)n3C)n1	-15.8	17.3	-2.3	51.4*	11.8
Nc1ccc(OCc2ccccc2)cc1	-0.5	0.1	-5.0	-23.1	8.0
Cc1csc(NC(=O)CSc2nnc(Cn3c(=O)sc4ccccc43)n2-c2ccccc2)n1	29.2*	3.9	-4.8	16.5	2.1
COc1ccc(C=CC(=O)c2c(N)n(C)c(=O)n(C)c2=O)cc1	/	/	/	-3.2	0.8
Cc1c(C(=O)NC2CC(C)(C)NC(C)(C)C2)oc2c(Cl)cccc12	6.3	1.0	-12.5	-7.2	1.6
Cn1c(NCc2cccnc2)nc2cc(-c3cccc(C(=O)NCCO)c3)sc2c1=O	-1.3	0.6	-8.2	-14.7	1.6
Cc1ccc(C(c2cc(Cl)c3cccnc3c2O)N2CCN(C)CC2)cc1 (configuration not stated)	-4.8	3.7	3.1	/	/
CC1(C)OC(=O)C2=C(CC(CCc3ccccc3)OC2c2ccc(Cl)c(Cl)c2)O1 (configuration not stated)	/	/	/	-6.3	-1.0
C=C1[C@@H](O)[C@H](Cc2ccccc2)N(Cc2ccccc2Br)S1(=O)=O	8.5	1.2	-1.8	19.6	0.3
Fc1cc(F)c2nc(Nc3nc4cc5c(cc4s3)OCO5)sc2c1	0.8	0.2	10.2	61.0*	2.7
COC(=O)[C@@H]1ON2OCC(C)=C3CCCC[C@@]32[C@H]1C(=O)OC	19.5	1.4	2.9	-7.9	0.7
COc1cccc(-c2cnc3c(NC(C)=O)cc(-c4cccc(NS(C)(=O)=O)c4)cn23)c1	-5.4	15.4	-0.8	50.4*	7.5
COc1ccc(OC)c(NS(=O)(=O)c2ccc(NC(C)=O)cc2)c1	3.5	2.3	1.4	10.9	10.6
S=C(c1ccccc1)N1CCCc2ccccc21	37.7*	-3.2	-12.4	-17.4	-1.1
NCCCCCc1cn(CC(=O)NCCCCCCCCCCC(=O)N2CCNCC2)nn1	22.8*	1.1	-12.1	21.6	4.0
O=C(COC(=O)c1cccnc1SCC(=O)NCc1ccccc1)NCc1ccccc1	-3.4	4.6	-4.5	7.6	4.1
